Screening results deposited in PubChem by The Scripps Research Institute Molecular Screening Center.
Most compounds without a hit are left out; they make up all but 1.8% or so of the library.
NPY1 pot ag: potentiates or activates human NPY-Y1 receptor | P25929 | NPY-Y1 expressing cells, potentiator/agonist activation | activation, % at 3.6 µM | 220,000 compounds, 0.37% hits | AID 1304; in the data active means activation above about 33%, passing the limit was not always enough;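 further: cells stimulated with NPY at EC10 then isoproterenol at EC100; 0% = low agonist plus stimulus and 100% = saturating agonist plus stimulus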
Target sequence (P25929 whole entry, looked up): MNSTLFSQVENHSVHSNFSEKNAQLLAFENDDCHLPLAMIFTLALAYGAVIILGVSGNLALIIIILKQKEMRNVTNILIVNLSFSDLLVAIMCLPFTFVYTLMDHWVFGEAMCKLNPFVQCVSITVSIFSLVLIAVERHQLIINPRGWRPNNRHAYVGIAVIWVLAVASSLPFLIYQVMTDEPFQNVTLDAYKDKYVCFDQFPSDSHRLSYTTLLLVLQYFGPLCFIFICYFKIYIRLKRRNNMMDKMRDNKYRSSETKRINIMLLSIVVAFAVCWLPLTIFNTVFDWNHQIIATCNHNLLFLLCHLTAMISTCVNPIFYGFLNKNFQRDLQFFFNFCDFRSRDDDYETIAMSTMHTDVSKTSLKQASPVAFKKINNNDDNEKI
NPY2 pot ag: potentiators or agonists of human neuropeptide Y receptor Y2; cells expressing NPY-Y2, potentiator/agonist read-out; activation, % at 3.6 µM; 220,000 compounds, 0.45% hits; AID 1359; in the data active means activation above about 27%;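 further: cells stimulated with NPY near EC25 plus isoproterenol at EC100; 0% = vehicle plus submaximal agonist and 100% = vehicle plus saturating agonist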
NPY-Y1 antag: NPY-Y1 (human) receptor antagonism | AID 1040 | 200,000 compounds, 1% hits | HEK293-CNG Y1 cells, membrane potential fluorescence; NPY at EC95, then isoproterenol | P25929 | inhibition, % at 3.6 µM;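 active means inhibition above the campaign mean inhibition of all tested compounds plus 3 SD, cut at about 20% in these data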;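 further: 0% = DMSO wells given NPY plus isoproterenol and 100% = isoproterenol alone without NPY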
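Material: Y1- and CNG-channel-expressing HEK293 cells / Probe or stimulus: NPY 25 nM then isoproterenol 1 µM plus Ro 20-1724 25 µM / Doses: 3.6 µM single dose, DMSO 0.4% / Schedule: compound incubation 1 h at room temperature, readout 45 min post-stimulation / Signal: membrane potential fluorescence / Benchmarks: isoproterenol-only wells as full block versus NPY-plus-isoproterenol wells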
NPY Y2 blocker: antagonists of human neuropeptide Y receptor Y2 | NPY-Y2 expressing cells, antagonist mode | inhibition, % at 2.7 µM | 140,000 compounds, 0.99% hits | AID 793; in the data active means inhibition above about 17%;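 further: 0% = vehicle with agonist challenge and 100% = reference antagonist with challenge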
Starred values were filed as active, the others as inactive; x = not tested or not shown.

SMILES	NPY1 pot ag	NPY2 pot ag	NPY-Y1 antag	NPY Y2 blocker
Clc1cccc(-c2nnc(SC/C=C/c3ccccc3)n2Cc2ccco2)c1	-20	-7	26*	37*
COc1ccc(S(=O)(=O)Nc2cccc(Cl)c2)cc1OC	68*	58*	-15	0
COCCNC(=O)CCCn1c(=O)c2cc(OC)c(OC)cc2n(CC(=O)Nc2ccccc2OC)c1=O	-5	-6	21*	x
CN1C(=O)c2cccc(N(C)C)c2C1=O	-6	-3	3	0
Cc1ccc(-c2nnn(CC(=O)N(Cc3cccs3)C(C(=O)NC(C)(C)C)c3ccc(C)o3)n2)o1 (configuration not stated)	-112	-80	35*	40*
O=C(CNCC1CCCO1)Nc1ccccc1-n1cccc1 (configuration not stated)	14	-1	0	1
CCOC(=O)Cn1c(C)[n+](CC(=O)c2ccccc2)c2ccccc21	7	-12	x	x
Cn1c(N)c(C(=O)Nc2ccc3ccccc3c2)sc1=S	5	7	-4	-1
COC(=O)N/N=C/c1cn(Cc2c(Cl)cccc2Cl)c2ccccc12	-8	8	-3	0
O=C(Cn1nc(CNc2ccc(Cl)cc2)[n+]2c1CCCCC2)c1ccccc1	-10	-2	1	0
CS(=O)(=O)N(CC(O)CON=C1c2ccccc2-c2ccccc21)c1ccc(F)cc1 (configuration not stated)	3	1	2	-1
C/C(=C\C(=O)c1ccc(Br)cc1)NCc1ccccc1	-11	-5	5	9
O=C(Cc1cccs1)N(c1ccc(F)cc1)C1(C(=O)NC2CCCCC2)CCCC1	-21	5	11	10
Cc1ccc(C2CC(C(F)(F)F)n3nc(C(=O)NCc4c(C)nn(C)c4C)c(Cl)c3N2)cc1 (configuration not stated)	48*	39*	-18	3
O=c1[nH]c2c(Br)cnc([N+](=O)[O-])c2[nH]1	-13	4	x	x
O=C(Cc1cccs1)N(Cc1cccs1)C1(C(=O)NC2CCCC2)CCCCC1	-16	-11	51*	50*
O=S(=O)(N/N=C/c1ccc2c(c1)OCCO2)c1ccc(Cl)cc1	1	-20	3	13
Cc1ccc2oc(C(=O)NCc3ccc4c(c3)OCO4)c(C)c2c1	-20	-20	3	15
COCCNCC(O)CON=C1c2ccccc2-c2ccccc21 (configuration not stated)	101*	92*	-5	x
CN(C)S(=O)(=O)N1CCC(c2ccc(F)cc2)C(COc2ccc3c(c2)OCO3)C1 (configuration not stated)	-17	-21	44*	28*
N#CCCN1CCCc2cc(N=Nc3ccc(C(F)(F)F)cc3)ccc21	73*	54*	x	x
CCc1ccc(OCC(O)CNC(C)(C)C)cc1 (configuration not stated)	93*	96*	-16	4
O=C(NCCC1=CCCCC1)C(c1ccccc1)c1ccccc1	-8	5	28*	12
COc1cc([N+](=O)[O-])ccc1NC(=O)CN1CCOCC1	12	1	-1	x
CC(C)(C)NS(=O)(=O)c1ccc(NS(=O)(=O)c2ccc(F)cc2)cc1	-1	90*	5	1
SMILES	NPY1 pot ag	NPY2 pot ag	NPY-Y1 antag	NPY Y2 blocker
COC(=O)Cc1c[nH]c2ccc(OCC(O)CNC(C)C)cc12 (configuration not stated)	101*	88*	-14	0
CC1CN(S(=O)(=O)c2ccc(Cl)c(C(F)(F)F)c2)CC(C)O1 (configuration not stated)	3	0	-4	3
OC1(c2ccc(F)cc2)CN(c2ccccc2)C2=[N+]1CCS2 (configuration not stated)	108*	92*	5	6
CC1(C)C([N+](=O)[O-])C(c2ccc(O)cc2)NC(c2ccc(O)cc2)C1[N+](=O)[O-] (configuration not stated)	40*	35*	4	1
C#CCn1cc(/C=N/Nc2nc3ccccc3[nH]2)c2ccccc21	45*	49*	-8	-1
Cn1ncc(Cl)c1C(=O)Nc1cccnc1	43*	-4	-2	5
CCOc1ccccc1C1C(C#N)=C(N)Oc2cc(N)ccc21 (configuration not stated)	113*	49*	-4	2
Cc1nc(N2CCCCC2)sc1C(=O)c1ccc(Cl)c([N+](=O)[O-])c1	48*	47*	-11	x
CCOc1cc(C2C(C(=O)c3ccco3)=C(O)C(=O)N2CCc2ccccc2)ccc1O (configuration not stated)	-31	-24	39*	36*
Cc1ccc(-c2nn3c(C)nnc3c3ccccc23)cc1S(=O)(=O)NCCO	8	-11	-7	x
N#CCSc1nc2ccccc2c(=O)n1C1CCCCC1	1	-3	21*	x
COc1ccc(-n2cnnc2SCC(=O)N2CCN(c3ccccc3)CC2)cc1	-10	8	-2	-2
Cc1ccccc1Nc1c(-c2ccncc2)nc2ccc(Cl)cn12	54*	45*	-6	x
COc1ccc2c(c1)nc(NCCCO)n2Cc1ccccc1	28	3	x	x
O=C1OCCN1C(=O)[C@H]1[C@H](c2ccc([N+](=O)[O-])cc2)C(c2cccc(Cl)c2)=NN1c1ccccc1	29	31*	-7	-1
O=C(Cc1cccs1)N(Cc1ccco1)C1(C(=O)NC2CCCCC2)CCCCC1	9	-11	50*	30*
O=C(CSc1nnc2ccccn12)Nc1ccccc1C(=O)O	7	11	4	x
COc1ccc([N+](=O)[O-])cc1N(CC(=O)N1CCCC1)S(C)(=O)=O	11	2	4	x
CN(C)C=Nc1ncc2c3ccccc3n(Cc3ccccc3)c2c1C#N	-23	0	2	4
COc1ccc(Cn2c(SCc3ccccc3C)nc3cc(OC)c(OC)cc3c2=N)cc1	-17	28	48*	44*
CC(C)CCNC(=O)C(c1ccco1)N(Cc1cccs1)C(=O)Cn1nnc2ccccc21 (configuration not stated)	-26	-19	24*	14
O=C(Nc1nc2ccccc2[nH]1)c1cccs1	-5	-10	-3	x
Cn1c(=O)c2cc(S(=O)(=O)NCCC(=O)NCC3CCCO3)ccc2n(C)c1=O (configuration not stated)	30	18	3	-3
COC(=O)C1C(c2ccccc2)C(C(=O)OCc2ccco2)C1c1ccccc1 (configuration not stated)	-70	-16	37*	37*
CCc1[nH]c(C(=O)O)c(C)c1C(=O)OC	9	2	x	x
SMILES	NPY1 pot ag	NPY2 pot ag	NPY-Y1 antag	NPY Y2 blocker
Cc1ccc2nc(SC(C)C(=O)N3CC(C)OC(C)C3)[nH]c2c1 (configuration not stated)	12	-11	21*	x
CCc1cc2c3c(c(=O)oc2cc1O)CCCC3	-15	-22	7	2
Cc1ccccc1OCC(O)CN1CCCCC1 (configuration not stated)	89*	64*	-12	x
O=C(COC(=O)c1c2c(nc3ccccc13)CCCC2)Nc1ccc2c(c1)OCO2	-2	-8	20*	17*
C(=C\c1ccccc1)/CSc1nnc(-c2ccccc2)n1Cc1ccco1	-33	-21	21*	25*
CN(C)CCOc1ccccc1C(C)(C)C	-24	-19	1	2
CC1CN(C(=O)COC(=O)c2ccc(Cl)nc2)CC(C)O1 (configuration not stated)	-3	1	-6	x
